Measured values gathered from unrelated publications.
Compare with care: the assays were run in different laboratories. pIC50: −log10 of the molar value.
Cell line: MCF7
Effect on: cell growth or viability

Structure (SMILES)	method	time	quantity	result
O=c1ccc2ccc3occc3c2o1	WST-1	48 h	pIC50	5.15
COc1ccc(/C=C\c2cc(OC)c(OC)c(OC)c2)cc1	SRB	48 h	pIC50	8.32
N.N.[Cl][Pt][Cl]	MTT	48 h	pIC50	4.81
[Cl-].[Cl-].[Co+2]	MTT	48 h	pIC50	< 3.82
N.N.O=C([O-])C1(C(=O)[O-])CCC1.[Pt+2]	MTT	96 h	pIC50	< 4.00
O=C(Oc1ccc(Br)cc1)[c-]1cccc1.[Fe+2].c1cc[cH-]c1	MTT	72 h	pIC50	5.04
CCN1C(=O)SC[C@H]1[C@@]1(O)C[C@H]2C[C@@H](CC[C@H](C)/C=C\C=C\CC/C(C)=C\C(=O)O2)O1	MTT	72 h	pIC50	6.02
COCO[C@@H]1[C@H]2OC(C)(C)O[C@H]2[C@H](O[C@H]2C[C@H]3OC(C)(C)OC[C@]34[C@@H]3[C@@H](CC[C@]4(O)C2)[C@@]2(O)CC[C@H](CO)[C@@]2(C)C[C@H]3OCOC)O[C@H]1C	resazurin	72 h	pIC50	< 4.00
C/C1=C/C(=O)O[C@@H]2C[C@@H](CC[C@H](C)/C=C\C=C\CC1)O[C@@](O)([C@@H]1CSC(=O)N1Cc1ccccc1)C2	MTT	72 h	pIC50	6.20
N.N.[Cl][Pt][Cl]	SRB	48 h	pIC50	5.02
COc1c2ccoc2cc2oc(=O)ccc12	WST-1	48 h	pIC50	4.46
COc1cc2c3c(n(CCCN4CCOCC4)c(=O)c2cc1OC)-c1cc2c(cc1C3=O)OCO2	–	72 h	IC50	0.288 µg/mL
CO[C@]1([C@@H]2CSC(=O)N2C)C[C@H]2C[C@@H](CC[C@H](C)/C=C\C=C\CC/C(C)=C\C(=O)O2)O1	MTT	72 h	pIC50	4.88
O=C(Oc1ccc(Cl)cc1)[c-]1cccc1.[Fe+2].c1cc[cH-]c1	MTT	72 h	pIC50	4.48
CO[C@]1([C@@H]2CSC(=O)N2CCCO)C[C@H]2C[C@@H](CC[C@H](C)/C=C\C=C\CC/C(C)=C\C(=O)O2)O1	MTT	72 h	pIC50	4.72
COc1c2c(cc3c1OCO3)[C@]13C=C[C@H](OC)C[C@@H]1[N@](C2)C[C@H]3OC(=O)c1ccc2ccccc2c1	WST-1	–	pIC50	< 5.00
C/C1=C/C(=O)O[C@@H]2C[C@@H](CC[C@H](C)/C=C\C=C\CC1)O[C@@](OCCc1ccccc1)([C@@H]1CSC(=O)N1)C2	MTT	72 h	pIC50	7.00
c1ccc2c(c1)CCc1c-2[nH]c2ccccc12	MTT	72 h	pIC50	< 4.12
C/C1=C/C(=O)O[C@@H]2C[C@@H](CC[C@H](C)/C=C\C=C\CC1)O[C@@](OC(=O)c1ccccc1)([C@@H]1CSC(=O)N1)C2	MTT	72 h	pIC50	6.28
N[C@@H](Cc1ccc(N(CCCl)CCCl)cc1)C(=O)O	CCK-8	48 h	pIC50	< 4.30
